Type in all cases: functional
Test [1] has as its system Mycobacterium tuberculosis. The test is described as follows: Antitubercular activity against multidrug-resistant Mycobacterium tuberculosis CIBIN/UMF15:99 isolate by microplate Alamar blue assay. The essentials: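 Modified microplate Alamar Blue assay. H37Rv ATCC 27294 is susceptible to streptomycin, isoniazid, rifampin, ethambutol and pyrazinamide. Clinical isolate CIBIN/UMF15:99 is resistant to the same five drugs. Test stocks were 2 mg/mL in 20% DMSO in Middlebrook 7H9 broth, filter-sterilized. Final concentrations ran from 100 to 0.78 µg/mL. Read-out was MIC, at least in triplicate.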

Test [2] has as its system Mycobacterium tuberculosis. The test can be described thus: Antitubercular activity against multidrug-resistant Mycobacterium tuberculosis CIBIN/UMF15:99 isolate by microplate Alamar blue assay relative to streptomycin.
Test [3] has as its system Mycobacterium tuberculosis. The test is described as follows: Antitubercular activity against multidrug-resistant Mycobacterium tuberculosis CIBIN/UMF15:99 isolate by microplate Alamar blue assay relative to rifampin.

In brackets after ≈: the same amount, converted by molar mass. Bounds are passed on as bounds.

For `CO[C@H]1/C=C/O[C@@]2(C)Oc3c(C)c(O)c4c(O)c(c(/C=N/N5CCN(C)CC5)c(O)c4c3C2=O)NC(=O)/C(C)=C\C=C\[C@H](C)[C@H](O)[C@@H](C)[C@@H](O)[C@@H](C)[C@H](OC(C)=O)[C@@H]1C` [RIFAMPIN], the minimal inhibitory concentration (MIC) (in general, the lowest concentration found to suppress growth) in test [1] was above 100 µg/mL.
The same measure, in the same setting: then `CC[C@@H](CO)NCCN[C@@H](CC)CO` [ETHAMBUTOL], with 8 µg/mL (≈ 39.2 µM); and `NNC(=O)c1ccncc1` [ISONIAZID], with 3.1 µg/mL (≈ 22.6 µM).
For `CC(C)=CCC[C@H](C)[C@@H]1CC[C@@H](C)c2c(O)cc(C)cc21` [LEUBETHANOL], the Ratio in test [2] and in test [3] was 16 throughout. The lowest concentration to inhibit growth in test [1] (MIC) was 6.3 µg/mL (≈ 22 µM).
In test [1], `CN[C@@H]1[C@H](O[C@H]2[C@H](O[C@H]3[C@H](O)[C@@H](O)[C@H](N=C(N)N)[C@@H](O)[C@@H]3N=C(N)N)O[C@@H](C)[C@]2(O)C=O)O[C@@H](CO)[C@H](O)[C@H]1O` [STREPTOMYCIN] came in with an MIC above 100 µg/mL.

The values are drawn from ChEMBL document CHEMBL1821701, “Stereochemical analysis of leubethanol, an anti-TB-active serrulatane, from Leucophyllum frutescens” (2011).
